The list is not random: actives were taken first. Their share in the collection is about 2.5%.
SR-BI DiI inh: inhibitors of SR-BI mediated HDL lipid uptake, primary screen, ldlA[mSR-BI] cells, fluorescence, single point; ldlA[mSR-BI] CHO cells, DiI-HDL uptake fluorescence, 3 h; inhibition, % at 12.5 µM; AID 488896, 2010; Scavenger receptor class B member 1 (Mus musculus), Q61009; hit rate 0.96% among 320,000;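 active = mean replicate inhibition of at least 70% and a set share of replicates each scoring 70 or more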
Target sequence (Q61009 whole entry, looked up): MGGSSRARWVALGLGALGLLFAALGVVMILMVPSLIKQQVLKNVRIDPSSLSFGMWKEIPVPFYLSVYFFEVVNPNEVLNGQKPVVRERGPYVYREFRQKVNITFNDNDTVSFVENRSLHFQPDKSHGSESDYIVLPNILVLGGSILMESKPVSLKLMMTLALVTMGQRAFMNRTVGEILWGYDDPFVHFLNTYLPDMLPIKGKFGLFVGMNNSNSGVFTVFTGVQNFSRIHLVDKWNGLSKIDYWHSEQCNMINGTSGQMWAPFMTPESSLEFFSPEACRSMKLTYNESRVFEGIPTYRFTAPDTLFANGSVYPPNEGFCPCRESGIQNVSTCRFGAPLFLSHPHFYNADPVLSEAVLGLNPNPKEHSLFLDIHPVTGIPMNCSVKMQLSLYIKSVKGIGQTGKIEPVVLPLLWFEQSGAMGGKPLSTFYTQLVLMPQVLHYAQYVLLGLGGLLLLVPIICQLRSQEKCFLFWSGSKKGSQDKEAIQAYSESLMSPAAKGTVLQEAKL
Vif imaging: HIV Vif self-association inhibitors, primary screen, imaging, HEK293T, single point | inhibition, % at 7.49 µM | hit rate 0.35% among 340,000 | HEK293T cells, Vif self-association by quenched fluorescence, 24 h | AID 602346, 2012; in the data active = inhibition above about 50%, passing the limit was not always enough
SR-BI uptake up: activators of SR-BI mediated DiI-HDL uptake, primary screen, ldlA[mSR-BI] CHO cells, DiI fluorescence. hit rate 0.096% among 320,000. 3 h; 100 = double the neutral-control signal. activation, % at 12.5 µM;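 active = mean replicate activation of at least 60% and every replicate at or above 60%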
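Test system: SR-BI-overexpressing, LDLR-lacking CHO cells. Measured by: DiI fluorescence, bottom read. Medium: Ham's F12 with 0.5% BSA, HEPES 25 mM, pH 7.4. Timing: 3 h uptake period with compound, 37 °C.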
TAG inh: inhibitors of triacylglycerol accumulation, primary screen, cell-based, uHTS, fluorescence, H9c2; H9c2 cells, Nile Red lipid (TAG) fluorescence; cells loaded with 200 µM oleic acid; inhibition, % at 12.5 µM; hit rate 0.66% among 230,000;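 active = pattern-corrected inhibition of lipid staining of at least 50% with the nuclear-stain viability signal not falling by more than 50%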
SMARCA2 act: SMARCA2 (BRM) function activators, primary screen, cell-based, luminescence, high throughput; hit rate 1% among 370,000; MG213 cells, MMTV-luciferase reporter, dexamethasone, overnight; activation, % at 9.1 µM; in the data active = activation above about 7.8%
TAG conf: triacylglycerol accumulation inhibitors, retest, confirmation, cell-based, single concentration, Nile Red fluorescence, H9c2; shares compounds with TAG inh; inhibition, % at 12.5 µM; AID 651629, 2012; hit rate 71% among 990; H9c2 lipid accumulation; cells loaded with 200 µM oleic acid;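 active = mean inhibition across replicates of 40% or more; inactive = mean inhibition below 40%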
Each line names hits and unclear results; the compound was inactive in the other large screens (follow-up assays come after a bar, where shown).

O=C(CCC1CCCCC1)NCCN1C2=NC[C@@H](Cc3ccccc3)N2C[C@H]1Cc1ccc(O)cc1	TAG inh 63 | TAG conf 62
c1ccc(-c2nc(SCc3nc4ccccc4[nH]3)c3oc4ccccc4c3n2)cc1	TAG inh 73.7 | TAG conf 87.8
Cc1c(NS(=O)(=O)c2cc(C(=O)Nc3ccc(F)cc3Cl)ccc2Cl)c(=O)n(-c2ccccc2)n1C	none
Cc1nc(SCc2nc3ccccc3[nH]2)c2oc3ccccc3c2n1	none
Nc1[nH]c(C(=O)c2ccccc2)c(-c2ccc3ccccc3c2)c1C(=O)NCc1cccc2ccccc12	none (no result: SR-BI DiI inh, Vif imaging, SR-BI uptake up, TAG inh)
CC1=NC2=CC=CC3=NC(C(Cl)(Cl)Cl)=NC(=N1)N23	none (no result: SR-BI DiI inh, Vif imaging, SR-BI uptake up, TAG inh)
Brc1ccc2[nH]c3c(c2c1)CCC3	none
OCCCn1c(C2CCCN2c2nc(-c3ccc(Cl)cc3)cs2)nc2cc(Cl)c(N3CCCCC3)cc21 (stereo not given)	TAG inh 62.1 | TAG conf 56.0
COc1cc(NC(=O)c2cc3cccc(OC)c3o2)cc(C(=O)Nc2cccc(C(F)(F)F)c2)c1	TAG inh 54.6 | TAG conf 69.3
C[C@@H]1C[C@H]2[C@@H](C)C(=O)N3[C@H](c4ccccc4)[C@H](C)C[C@H]3[C@@H](C)C(=O)N2[C@@H]1c1ccccc1	none (no result: SR-BI DiI inh, Vif imaging, SR-BI uptake up, TAG inh)
O=C(Nc1ccc(F)cc1F)C1CCCN1S(=O)(=O)c1cccnc1 (stereo not given)	none (no result: SR-BI DiI inh, Vif imaging, SR-BI uptake up, TAG inh)
CCc1cc2c3c(c1)C1(C(=O)N3C(C)(C)C=C2C)C(C#N)=C(N)Oc2[nH]c(=O)[nH]c(=O)c21 (stereo not given)	TAG inh 51 | TAG conf 49
COc1cccc(N2CCN(CC(=O)NCc3ccc(F)cc3)CC2)c1	none (no result: SR-BI DiI inh, Vif imaging, SR-BI uptake up, TAG inh)
COCCCn1c(SCC(=O)Nc2ccc(NC(=O)c3ccco3)c(OC)c2)nc2ccccc2c1=O	SR-BI DiI inh 73.6, TAG inh 62.0 (no result: Vif imaging) | TAG conf inactive
Nc1c(C(=O)Nc2ccccc2)c2nc3ccccc3nc2n1-c1ccc(O)cc1	TAG inh 64 | TAG conf 65
CCOC(=O)[C@H]1[C@H]2COc3ccc(Cl)cc3[C@@H]2N2C(=O)c3cc(Cl)ccc3NC(=O)[C@@]12C	TAG inh 50 | TAG conf 53
COc1ccc(OC)c(NS(=O)(=O)c2ccc(N3CCCC3=O)cc2)c1	TAG inh 56.5 | TAG conf 42.1
N#Cc1cn(-c2ccccc2)nc1-c1ccc2c(c1)OCCO2	TAG inh 59.3 | TAG conf inactive
COc1ccc2c(c1)[nH]c1c(=O)n(/N=C/C3C(C)C=C(C)CC3C)c(=O)[nH]c12 (stereo not given)	TAG inh 85.3 | TAG conf inactive
CCOc1ccc(C(=O)/C=C/c2ccc(SC)cc2)cc1	none (no result: TAG inh)
COc1ccc2sc(-c3ccc(N(C)C)cc3)c(C#CCCO)c2c1	SR-BI DiI inh 96, TAG inh 76 | TAG conf 87
CCOc1ccc(N2CC(C(=O)Nc3cc(C)on3)CC2=O)cc1 (stereo not given)	none (no result: TAG inh)
COc1ccccc1CC(=O)O/N=C(\N)c1ccccn1	none
CC(C)C(=O)Nc1cccc(C(=O)Nc2ccc(S(=O)(=O)N3CCOCC3)cc2)c1	none
Cc1ccc(S(=O)(=O)Nc2cccc3c2O[C@H](CN(C)Cc2ccc(-c4ccccc4)cc2)[C@@H](C)CN([C@H](C)CO)C3=O)cc1	none
C[C@H](O)[C@@H]1C(=O)N2CCc3c([nH]c4c(-c5ccccc5)cccc34)[C@@H]2C[C@@H]1N(C)C(=O)c1ccco1	none (no result: SR-BI DiI inh, Vif imaging, SR-BI uptake up, TAG inh)
CCCCN(C)C(=O)C1CCN(S(=O)(=O)c2ccc3[nH]c(=O)oc3c2)CC1	none (no result: SR-BI DiI inh, Vif imaging, SR-BI uptake up, TAG inh)
COc1ccc(C(=O)NN/C=C/C(=O)c2ccc(Br)cc2)cc1	none (no result: SR-BI DiI inh, SR-BI uptake up)
NC1=NC[C@H](Cc2ccccc2)N1CCc1cc(C(F)(F)F)cc(C(F)(F)F)c1	TAG inh 55.2 | TAG conf 46.0
COC(=O)C1=C(C)N(Cc2ccc(C(F)(F)F)cc2)C(=NCC2CC2)NC1c1cccc(Cl)c1 (stereo not given)	none (no result: SR-BI DiI inh, Vif imaging, SR-BI uptake up, TAG inh)
CCOc1ccc(-n2c(SCc3cccc4ccccc34)nnc2-c2ccc(C)cc2)cc1	none (no result: SR-BI DiI inh, Vif imaging, SR-BI uptake up, TAG inh)
CC(C)(C)c1csc(NNC(=O)c2ccc(Br)cc2)n1	TAG inh 55 | TAG conf inactive

Screening results deposited in PubChem BioAssay by several laboratories.
